The source made the active and inactive calls. The rule behind the calls is not given here.

Drawing on ChEMBL document CHEMBL1149635, “New chemical tools for investigating human mitotic kinesin Eg5” (Bioorg Med Chem, 2007), this text covers Activity and IC50 for 24 compounds.

Assay [1] has as its system HeLa. Nature of the assay: Induction of monoastral spindles in HeLa cells at 100 uM after 7 hrs. Type of assay: functional, Homo sapiens. The method, boiled down:
(§1)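 Fixed 1% paraformaldehyde-PBS 37 °C 3 min, then methanol −20 °C 5 min; anti-β-tubulin plus FITC secondary, propidium iodide counterstain. Monoastral spindles counted as percentage of mitotic cells; <25% deemed not significant.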

The subject of assay [2] is HeLa. The experiment in a line: Induction of monoastral spindles in HeLa cells at 50 uM after 7 hrs. The class given is functional, Homo sapiens. The method, boiled down: as §1
Assay [3] addresses T1, Kinesin-like protein KIF11 (Homo sapiens, UniProt P52732).
T1 sequence (P52732 whole entry): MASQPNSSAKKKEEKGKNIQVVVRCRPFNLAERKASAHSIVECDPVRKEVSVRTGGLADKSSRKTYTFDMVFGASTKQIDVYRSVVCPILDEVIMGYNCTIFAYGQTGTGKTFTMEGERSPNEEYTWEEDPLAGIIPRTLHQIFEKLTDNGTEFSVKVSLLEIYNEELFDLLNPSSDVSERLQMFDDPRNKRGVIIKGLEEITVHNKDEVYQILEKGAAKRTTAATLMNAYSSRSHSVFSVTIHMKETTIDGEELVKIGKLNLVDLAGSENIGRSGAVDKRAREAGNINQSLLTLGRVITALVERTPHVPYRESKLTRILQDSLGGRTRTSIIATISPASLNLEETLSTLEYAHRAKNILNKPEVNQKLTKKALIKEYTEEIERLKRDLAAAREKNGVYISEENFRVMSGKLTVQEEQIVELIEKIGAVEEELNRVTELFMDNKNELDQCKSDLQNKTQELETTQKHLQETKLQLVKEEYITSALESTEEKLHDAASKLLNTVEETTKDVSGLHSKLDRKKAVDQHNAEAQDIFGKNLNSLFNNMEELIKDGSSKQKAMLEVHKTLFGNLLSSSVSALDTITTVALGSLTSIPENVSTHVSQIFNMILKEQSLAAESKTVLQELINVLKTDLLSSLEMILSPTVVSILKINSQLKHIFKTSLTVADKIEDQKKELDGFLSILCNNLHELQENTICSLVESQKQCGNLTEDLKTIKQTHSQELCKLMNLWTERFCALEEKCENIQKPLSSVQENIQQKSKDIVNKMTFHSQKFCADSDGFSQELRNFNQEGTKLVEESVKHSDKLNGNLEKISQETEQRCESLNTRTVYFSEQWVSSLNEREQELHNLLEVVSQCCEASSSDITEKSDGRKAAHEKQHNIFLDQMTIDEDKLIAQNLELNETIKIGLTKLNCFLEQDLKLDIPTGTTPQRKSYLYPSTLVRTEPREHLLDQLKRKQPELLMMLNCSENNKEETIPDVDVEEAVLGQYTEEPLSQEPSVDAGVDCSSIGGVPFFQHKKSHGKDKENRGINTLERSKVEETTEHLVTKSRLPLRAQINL
Nature of the assay: Inhibition of Eg5 ATPase activity expressed in Escherichia coli after 12 hrs. Type of assay: functional.

Assay [4] addresses T1, Kinesin-like protein KIF11. Nature of the assay: Inhibition of microtubule-stimulated Eg5 ATPase activity expressed in Escherichia coli after 12 hrs. Type of assay: functional.
Assay [5] concerns the target T2, Kinesin-like protein KIF11 (Homo sapiens) (UniProt P52732).
T2 sequence (whole entry): T1 sequence (P52732 whole entry)
Nature of the assay: Inhibition of Eg5 ATPase activity expressed in Escherichia coli at 500 uM after 12 hrs. The class given is functional. The procedure, abridged: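 Basal (no microtubules) steady-state ATPase of Eg5 2–386 at 1.0 µM, pyruvate kinase/lactate dehydrogenase-coupled assay, room temperature, duplicate, 2.5% DMSO; top concentration 500 µM. Acetylated analogues alternatively preincubated (2 mM) 12 h at 37 °C in DMEM + 10% FBS before basal ATPase measurement.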

Assay [6] addresses T2, Kinesin-like protein KIF11 (Homo sapiens). The experiment in a line: Inhibition of microtubule-stimulated Eg5 ATPase activity expressed in Escherichia coli at 500 uM after 12 hrs. The class given is functional.
Assay [7] concerns HeLa. The experiment in a line: Induction of monoastral spindles in HeLa cells after 7 hrs. Type of assay: functional, cell-based. Conditions: Homo sapiens. The procedure, abridged:
as §1

In assay [8] the test system is HeLa. Nature of the assay: Cell cycle arrest in human HeLa cells assessed as 4N DNA content at 100 uM after 24 hrs. The class given is functional. The method, boiled down:
(§2)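 HeLa cells exposed 24 h; two-dimensional flow cytometry with MPM-2 antibody (mitosis-specific phosphoepitopes, FITC-conjugated secondary) and propidium iodide for DNA content; 10,000 events per sample, aggregates gated out; 4N population and fraction MPM-2 positive scored.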

In assay [9] the target is T1, Kinesin-like protein KIF11. Nature of the assay: Inhibition of Eg5 ATPase activity expressed in Escherichia coli after 12 hrs.
For assay [10], the system named is HeLa. The experiment in a line: Cell cycle arrest in human HeLa cells assessed as 4N DNA content at 25 uM after 24 hrs. The class given is functional. The method, boiled down: as §2

For `CC1=C(C(=O)O)C(c2cccc(O)c2)NC(=S)N1` (configuration not stated), the Activity with HeLa [1] is on record as 15.5%; in the assay on HeLa [2], under 25%. For the same compound, the IC50 was determined as 32 µM in [3] and 72.2 µM in assay [4].

With `CCOC(=O)C1=C(C)N(CCOCCOCCO)C(=S)NC1c1cccc(O)c1` (configuration not stated), the Activity in the assay with HeLa [1] is reported as 13.6%; with HeLa [2] it was under 25%. The result in [5] and in [6] was inactive.

Consider `CCOC(=O)C1=C(C)NC(SCC)=NC1c1cccc(O)c1` (configuration not stated), for which the Activity in the assay with HeLa [1] and with HeLa [2] was under 25% in each case. The result in assay [5] and in assay [6] was inactive.

`CC(=O)SCCOCCOC(=O)C1=C(C)NC(=S)NC1c1cccc(O)c1` (configuration not stated): the Activity with HeLa [1] is 32.5%; with HeLa [2], under 25%. In addition, the IC50 in assay [3] was found to be 4.5 µM; in assay [4] it was 11.5 µM.

With `CCOC(=O)C1=C(C)NC(=S)NC1c1ccc(O)c(O)c1` (configuration not stated), the Activity in the assay with HeLa [2] is on record as under 25%. In addition, the outcome in assay [5] and in [6] was inactive.

On to `CC1=C(C(=O)NCCOCCOCCN)C(c2cccc(O)c2)NC(=S)N1` (configuration not stated), for which the Activity in the assay on HeLa [1] was 15.8%; in the assay on HeLa [2], under 25%. Further, the IC50 in assay [3] was 22 µM; in assay [4], 18.3 µM.

On to `CCOC(=O)C1=C(C)NC(=S)NC1c1cc(O)ccc1[N+](=O)[O-]` (configuration not stated), for which the Activity with HeLa [2] was under 25%. Moreover, the outcome in assay [5] and in assay [6] was inactive.

For the compound `CC1=C(C(=O)OCCOCCS)C(c2cccc(O)c2)NC(=S)N1` (configuration not stated), the Activity was 15.2% in the assay on HeLa [1] and under 25% in the assay with HeLa [2]. Moreover, the IC50 came out at 4 µM in assay [3] and 5.5 µM in [4].

Regarding `CC1=C(C(=O)OCCOCCOC(=O)C2=C(C)NC(=S)NC2c2cccc(O)c2)C(c2cccc(O)c2)NC(=S)N1` (configuration not stated), the results for the Activity with HeLa [1] and with HeLa [2] were 11.4% and under 25%, respectively. Also, the IC50 in assay [3] came out at 10 µM; in [4], 24 µM.

As to `CCOC(=O)C1=C(C)NC(=[Se])NC1c1cccc(O)c1` (configuration not stated), the Activity in the assay with HeLa [1] is 33.2%. Further, the values for the IC50 in [3] and in assay [4] were 11.5 µM and 23 µM, respectively.

Take `CCOC(=O)C1=C(C)NC(=S)NC1c1cccc(O)c1` (configuration not stated) [MONASTROL]: the half-maximal inhibitory concentration (IC50) stood at 51.3 µM with HeLa [7], 6.1 µM in [3], 12.3 µM in assay [4] and 6.1 µM in assay [9]. Besides, the Activity in the assay on HeLa [1] was determined as 94.4%; in the assay on HeLa [2] it was 45.5%; in the assay on HeLa [8], 48%.

On to `CC1=C(C(=O)c2ccco2)C(c2cccc(O)c2)NC(=S)N1` (configuration not stated), for which the IC50 was 9.2 µM in the assay on HeLa [7], 1.5 µM in assay [3] and 3 µM in assay [4]. Also, the Activity with HeLa [10] worked out at 72%; in the assay on HeLa [2] it was 96.8%; in the assay with HeLa [8], 77%.

Regarding `CC1=C(C(=O)OCCOCCO)C(c2cccc(O)c2)NC(=S)N1` (configuration not stated), the Activity was 50.5% in the assay on HeLa [1] and under 25% in the assay on HeLa [2]. Moreover, the concentration for half-maximal inhibition (IC50) in assay [3] was found to be 9.5 µM; in assay [4], 21 µM.

Regarding `CC1=C(C(=O)OCCOCCOCCOCCO)C(c2cccc(O)c2)NC(=S)N1` (configuration not stated), the Activity in the assay on HeLa [1] is recorded as 16.8%; in the assay on HeLa [2], under 25%. Besides, the concentration for half-maximal inhibition (IC50) in assay [3] stood at 23 µM; in assay [4] it was 62.5 µM.

`CCOC(=O)C1=C(C)N=C(SCc2ccccc2)NC1c1cccc(O)c1` (configuration not stated): the Activity in the assay with HeLa [1] and in the assay on HeLa [2] was under 25% each time. Moreover, the result in assay [5] and in assay [6] was inactive.

With `CCOC(=O)C1=C(C)NC(=S)NC1c1cc(O)ccc1O` (configuration not stated), the result in the assay with HeLa [2] (Homo sapiens) was Active. The outcome in assay [5] and in assay [6] was inactive.

Compound `CCOC(=O)C1=C(C)NC(=S)NC1c1cc(OC(C)=O)ccc1OC(C)=O` (configuration not stated) had an Activity in the assay with HeLa [2] of 56.2%. In addition, the result in assay [5] and in [6] was inactive.

With `CCOC(=O)C1=C(C)NC(=S)NC1c1cccc(OC(C)=O)c1` (configuration not stated), the half-inhibitory concentration (IC50) with HeLa [7] came out at 50 µM; in assay [9] it was 3.9 µM. For the same compound, the figures for the Activity in the assay with HeLa [1] and with HeLa [2] were 89.6% and 49.7%, respectively. Also, the outcome in assay [5] and in assay [6] was inactive.

Regarding `CCOC(=O)C1=C(C)NC(=S)N(C(C)=O)C1c1cccc(OC(C)=O)c1` (configuration not stated), the IC50 stood at 62.5 µM in the assay with HeLa [7] and 5 µM in assay [9]. Further, the Activity in the assay with HeLa [1] is 83.5%; in the assay on HeLa [2], 39.3%. The outcome in assay [5] and in [6] was inactive.

With `CC1=C(C(=O)NCCOCCOCCN=[N+]=[N-])C(c2cccc(O)c2)NC(=S)N1` (configuration not stated), the Activity with HeLa [1] was 14.9%; in the assay on HeLa [2], under 25%. Moreover, the concentration for half-maximal inhibition (IC50) in assay [3] was 39 µM; in [4], 69.1 µM.

Turning to `CCOC(=O)C1=C(C)NC(=S)N(C(C)=O)C1c1cccc(O)c1` (configuration not stated), the Activity in the assay with HeLa [2] amounted to 36.9%. Further, the result in assay [5] and in assay [6] was inactive. Moreover, in assay [9], the half-maximal inhibitory concentration (IC50) amounted to 3.8 µM.

Consider `COC(=O)Nc1nc2cc(C(=O)c3cccs3)ccc2[nH]1` [NOCODAZOLE], for which the Activity in the assay with HeLa [10] turned out to be 82%.

As to `CCOC(=O)C1=C(C)NC(=S)NC1c1ccc(OCCOCCOCCO)c(O)c1` (configuration not stated), the values for the Activity in the assay on HeLa [1] and in the assay on HeLa [2] were 10.3% and under 25%, respectively. The result in assay [5] and in assay [6] was inactive.

Regarding `CCNC(=O)C1=C(C)NC(=S)NC1c1cccc(O)c1` (configuration not stated), the Activity was 17.8% in the assay on HeLa [1] and under 25% in the assay with HeLa [2]. For the same compound, the IC50 in assay [3] was 23 µM; in assay [4] it was 82.3 µM.

By IC50 is commonly meant the concentration that gives 50% inhibition. High values mean weaker potency, low ones greater potency.
